The record followed here is ChEMBL document CHEMBL1157755 (Bioorg Med Chem Lett, 2010).

pEC50: −log10 of the molar value.

Test [1] concerns the target Histamine H2 receptor (Cavia porcellus) (UniProt P47747). Kind of test: Agonist activity at histamine H2 receptor in spontaneously beating guinea pig atrium assessed as increase in heart rate as relative to histamine. The conditions noted are these: Cardiac atrium. It is filed as functional, tissue-based.
Test [2] addresses T1, Histamine H1 receptor (Homo sapiens, UniProt P35367). Nature of the test: Activity at human recombinant histamine H1 receptor expressed in Sf9 cells coexpressing RGS4 by steady-state GTPase activity assay relative to histamine. The essentials:
(§1)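 Steady-state GTPase activity was measured in Sf9 insect cell membranes. hH1R was co-expressed with RGS4; hH3R with Galphai2, Gbeta1gamma2 and RGS4; and hH4R-GAIP fusion protein with Galphai2 and Gbeta1gamma2. Agonist pEC50 or antagonist pKB was determined. […] Values are means of two to three experiments, each in duplicate.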

Test [3] addresses T2, Histamine H4 receptor (Homo sapiens, UniProt Q9H3N8). Kind of test: Activity at human recombinant GAIP-fused histamine H4 receptor expressed in Sf9 cells coexpressing Galphai, Gbeta1gamma2 by steady-state GTPase activity assay relative to histamine. The essentials:
as §1

Test [4] addresses T3, Histamine H2 receptor (Homo sapiens, UniProt P25021). Nature of the test: Selectivity ratio of EC50 for human histamine H2 to EC50 for guinea pig histamine H2 receptor.
Test [5] has as its target T3, Histamine H2 receptor. Kind of test: Agonist activity at GsalphaS-fused human histamine H2 receptor expressed in Sf9 cells by steady-state GTPase assay relative to histamine.
Test [6] has as its target Histamine H2 receptor (Cavia porcellus) (UniProt P47747). Nature of the test: Agonist activity at GsalphaS-fused guinea pig histamine H2 receptor expressed in Sf9 cells by steady-state GTPase assay relative to histamine.
In test [7] the target is T4, Histamine H2 receptor (Cavia porcellus, UniProt P47747). Kind of test: Agonist activity at histamine H2 receptor in spontaneously beating guinea pig atrium. Type of test: functional, tissue-based, Cardiac atrium.
T4 sequence (P47747 whole entry, the tested form may be a part): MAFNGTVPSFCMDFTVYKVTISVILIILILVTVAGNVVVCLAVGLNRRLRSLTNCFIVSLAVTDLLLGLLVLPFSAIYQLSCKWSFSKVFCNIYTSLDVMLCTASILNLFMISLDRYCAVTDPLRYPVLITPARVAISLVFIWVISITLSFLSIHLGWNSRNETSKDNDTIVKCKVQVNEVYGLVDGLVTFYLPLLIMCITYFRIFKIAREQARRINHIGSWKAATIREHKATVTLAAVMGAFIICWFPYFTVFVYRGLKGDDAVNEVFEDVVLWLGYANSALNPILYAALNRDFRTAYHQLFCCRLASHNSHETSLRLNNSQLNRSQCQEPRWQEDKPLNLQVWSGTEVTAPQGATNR
In test [8] the target is T3, Histamine H2 receptor. Kind of test: Agonist activity at GsalphaS-fused human histamine H2 receptor expressed in Sf9 cells by steady-state GTPase assay.
In test [9] the target is T4, Histamine H2 receptor. Nature of the test: Agonist activity at GsalphaS-fused guinea pig histamine H2 receptor expressed in Sf9 cells by steady-state GTPase assay.
The target of test [10] is T1, Histamine H1 receptor. Nature of the test: Activity at human recombinant histamine H1 receptor expressed in Sf9 cells coexpressing RGS4 by steady-state GTPase activity assay. The essentials: (§2)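 Steady-state GTPase activity was measured in Sf9 insect cell membranes. hH1R was co-expressed with RGS4; hH3R with Galphai2, Gbeta1gamma2 and RGS4; and hH4R-GAIP fusion protein with Galphai2 and Gbeta1gamma2. Agonist pEC50 or antagonist pKB was determined. Values are means of two to three experiments, each in duplicate.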

The target in test [11] is T2, Histamine H4 receptor. Nature of the test: Activity at human recombinant GAIP-fused histamine H4 receptor expressed in Sf9 cells coexpressing Galphai, Gbeta1gamma2 by steady-state GTPase activity assay. The essentials: as §2

T1 sequence (P35367 whole entry, the tested form may be a part): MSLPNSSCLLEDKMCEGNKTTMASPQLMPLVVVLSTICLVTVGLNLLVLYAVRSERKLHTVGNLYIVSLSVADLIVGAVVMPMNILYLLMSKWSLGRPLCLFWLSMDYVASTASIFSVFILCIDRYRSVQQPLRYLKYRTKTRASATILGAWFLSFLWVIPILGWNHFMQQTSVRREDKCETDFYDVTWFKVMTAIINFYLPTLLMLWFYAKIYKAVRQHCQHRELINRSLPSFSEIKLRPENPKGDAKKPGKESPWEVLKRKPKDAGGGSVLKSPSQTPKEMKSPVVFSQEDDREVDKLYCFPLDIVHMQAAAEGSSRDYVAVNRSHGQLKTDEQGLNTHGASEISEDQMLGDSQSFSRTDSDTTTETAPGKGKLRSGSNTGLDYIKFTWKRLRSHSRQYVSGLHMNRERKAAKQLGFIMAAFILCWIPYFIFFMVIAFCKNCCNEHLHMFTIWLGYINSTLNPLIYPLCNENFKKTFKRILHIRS
Sequence of Histamine H2 receptor (Cavia porcellus) (P47747 whole entry, the tested form may be a part): as the sequence (P47747 whole entry, the tested form may be a part) above
T2 sequence (Q9H3N8 whole entry, the tested form may be a part): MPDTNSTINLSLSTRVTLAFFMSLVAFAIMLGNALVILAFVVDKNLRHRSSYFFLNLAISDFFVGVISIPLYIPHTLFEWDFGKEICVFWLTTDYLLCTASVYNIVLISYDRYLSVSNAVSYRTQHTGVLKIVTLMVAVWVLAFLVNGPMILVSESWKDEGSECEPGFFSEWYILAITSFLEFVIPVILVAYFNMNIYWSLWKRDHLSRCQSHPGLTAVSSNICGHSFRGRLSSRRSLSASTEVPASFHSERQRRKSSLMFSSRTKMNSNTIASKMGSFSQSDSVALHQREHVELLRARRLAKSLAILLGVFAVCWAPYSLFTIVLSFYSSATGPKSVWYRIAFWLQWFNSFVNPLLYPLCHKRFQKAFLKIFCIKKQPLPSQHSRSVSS
T3 sequence (P25021 whole entry, the tested form may be a part): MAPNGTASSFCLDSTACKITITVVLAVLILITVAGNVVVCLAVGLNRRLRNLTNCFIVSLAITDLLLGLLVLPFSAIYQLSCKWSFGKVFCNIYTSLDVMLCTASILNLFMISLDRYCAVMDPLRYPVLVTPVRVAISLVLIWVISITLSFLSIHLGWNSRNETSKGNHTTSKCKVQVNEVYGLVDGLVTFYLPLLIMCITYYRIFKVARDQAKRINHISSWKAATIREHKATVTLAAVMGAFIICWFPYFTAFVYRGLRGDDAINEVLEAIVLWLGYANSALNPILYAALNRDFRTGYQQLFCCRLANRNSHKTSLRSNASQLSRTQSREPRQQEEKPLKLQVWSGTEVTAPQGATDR

As usually defined, the Emax is the greatest response seen or fitted, relative to the assay's reference. Take `C[C@H](CC(=O)NC(=N)NCCCc1c[nH]cn1)C1CCCCC1`: the Emax in test [1] worked out at 82%; at Histamine H1 receptor [2], 41%; on Histamine H4 receptor [3], 57%; at Histamine H2 receptor [5], 85%; in test [6], 90%. The Ratio EC50 on Histamine H2 receptor [4] was found to be 0.98.

The term pEC50 denotes −log10 of the EC50, conventionally taken in molar units. In the case of `Cc1nc(N)sc1CCCN=C(N)NC(=O)C[C@H](C)C1CCCCC1`, the values for the pEC50 at Histamine H2 receptor [7], on Histamine H2 receptor [8] and on Histamine H2 receptor [9] were 7.04, 7.54 and 7.85, respectively.

As for `C[C@H](CC(=O)NC(N)=NCCCc1cnc[nH]1)c1ccccc1`, the pEC50 is 7.03 on Histamine H2 receptor [7]; 5.21 at Histamine H1 receptor [10]; 7.64 at Histamine H4 receptor [11]; 6.92 at Histamine H2 receptor [8]; 7.12 on Histamine H2 receptor [9].

For the molecule `NCCc1c[nH]cn1` [HISTAMINE], the Emax (in test [1]; at Histamine H1 receptor [2]; at Histamine H4 receptor [3]; at Histamine H2 receptor [5]; in [6]) was 100% each time.

For `C[C@@H](CC(=O)NC(=N)NCCCc1c[nH]cn1)c1ccccc1`, the Emax turned out to be 102% in test [1]; 53% at Histamine H1 receptor [2]; 82% at Histamine H4 receptor [3]; 107% on Histamine H2 receptor [5]; 119% in [6]. For the same molecule, the Ratio EC50 on Histamine H2 receptor [4] stood at 3.32.

Regarding `Cc1nc(N)sc1CCCNC(=N)NC(=O)C[C@@H](C)C1CCCCC1`, the Emax was 80% in [1], 62% on Histamine H2 receptor [5] and 80% in test [6]. Besides, the Ratio EC50 at Histamine H2 receptor [4] turned out to be 1.53.

Consider `Cc1nc(N)sc1CCCNC(=N)NC(=O)CC(C)C1CCCCC1` (racemic), for which the pEC50 was 7.16 at Histamine H2 receptor [7], 8.03 on Histamine H2 receptor [8] and 8.12 at Histamine H2 receptor [9]. In addition, the figures for the maximal effect (Emax) (in test [1]; on Histamine H2 receptor [5]; in test [6]) were 74%, 56% and 82%, respectively. In addition, the Ratio EC50 on Histamine H2 receptor [4] stood at 1.24.

Turning to `C[C@@H](CC(=O)NC(N)=NCCCc1cnc[nH]1)c1ccccc1`, the pEC50 on Histamine H2 receptor [7] is 7.60; at Histamine H1 receptor [10], 6.08; at Histamine H4 receptor [11], 8.58; on Histamine H2 receptor [8], 7.10; at Histamine H2 receptor [9], 7.62.

In the case of `C[C@H](CC(=O)NC(=N)NCCCc1c[nH]cn1)c1ccccc1`, the Emax in [1] came out at 93%; at Histamine H1 receptor [2], 34%; on Histamine H4 receptor [3] it was 85%; on Histamine H2 receptor [5], 101%; in test [6], 101%. On Histamine H2 receptor [4], the Ratio EC50 is 1.58.

Take `Cc1nc(N)sc1CCCN=C(N)NC(=O)C[C@@H](C)c1ccccc1`: the figures for the negative-log EC50 (pEC50) at Histamine H2 receptor [7], at Histamine H2 receptor [8] and at Histamine H2 receptor [9] were 6.99, 7.27 and 7.77, respectively.

Regarding `Cc1nc(N)sc1CCCN=C(N)NC(=O)C[C@@H](C)C1CCCCC1`, the pEC50 on Histamine H2 receptor [7] is 7.24; on Histamine H2 receptor [8], 7.69; at Histamine H2 receptor [9] it was 7.88.

Consider `Cc1nc(N)sc1CCCNC(=N)NC(=O)C[C@H](C)C1CCCCC1`, for which the Emax in [1] was determined as 78%; at Histamine H2 receptor [5] it was 71%; in [6], 90%. Further, at Histamine H2 receptor [4], the Ratio EC50 is 2.05.

Turning to `Cc1nc(N)sc1CCCNC(=N)NC(=O)CC(C)c1ccccc1` (racemic), the negative logarithm of the EC50 (pEC50) was 7.31 at Histamine H2 receptor [7], 7.30 on Histamine H2 receptor [8] and 7.65 at Histamine H2 receptor [9]. Also, the Emax came to 89% in [1], 82% at Histamine H2 receptor [5] and 98% in test [6]. At Histamine H2 receptor [4], the Ratio EC50 stood at 2.22.

Consider `C[C@H](CC(=O)NC(N)=NCCCc1cnc[nH]1)C1CCCCC1`, for which the pEC50 at Histamine H2 receptor [7] is 6.99; on Histamine H1 receptor [10] it was 7.05; at Histamine H4 receptor [11], 8.08; on Histamine H2 receptor [8], 7.73; on Histamine H2 receptor [9] it was 7.72.

With `Cc1nc(N)sc1CCCNC(=N)NC(=O)C[C@@H](C)c1ccccc1`, the Emax in test [1] was found to be 73%; on Histamine H2 receptor [5] it was 65%; in [6], 86%. For the same molecule, the Ratio EC50 on Histamine H2 receptor [4] turned out to be 3.14.

Turning to `C[C@@H](CC(=O)NC(N)=NCCCc1cnc[nH]1)C1CCCCC1`, the pEC50 at Histamine H2 receptor [7] is 7.48; on Histamine H1 receptor [10], 7.18; at Histamine H4 receptor [11], 8.34; on Histamine H2 receptor [8], 8.19; at Histamine H2 receptor [9], 8.11.

Consider `C[C@@H](CC(=O)NC(=N)NCCCc1c[nH]cn1)C1CCCCC1`, for which the Emax in [1] worked out at 103%; at Histamine H1 receptor [2] it was 51%; on Histamine H4 receptor [3], 59%; at Histamine H2 receptor [5], 99%; in [6], 93%. Further, the Ratio EC50 on Histamine H2 receptor [4] is 0.84.

For `Cc1nc(N)sc1CCCNC(=N)NC(=O)C[C@H](C)c1ccccc1`, the negative-log EC50 (pEC50) on Histamine H2 receptor [7] was 7.40; at Histamine H2 receptor [8] it was 7.55; on Histamine H2 receptor [9], 8.11. Besides, the results for the maximal response (Emax) (in test [1]; at Histamine H2 receptor [5]; in test [6]) were 87%, 87% and 99%, respectively. In addition, at Histamine H2 receptor [4], the Ratio EC50 turned out to be 3.6.
